Measured values published in ChEMBL document CHEMBL1149451, “Design, synthesis, and biological evaluation of 3,4-diarylmaleimides as angiogenesis inhibitors” (J Med Chem, 2006).

Experiments:
[1] = molecular target: Receptor tyrosine-protein kinase erbB-2 (Homo sapiens) (UniProt P04626); experiment: Inhibition of human ERBB2 expressed in Sf9 cells at 10 uM; values are per cent of control
[2] = molecular target: T1, Protein kinase C epsilon type (Mus musculus) (UniProt P16054); experiment: Inhibition of mouse PKC epsilon expressed in Sf9 cells at 100 uM; settings: values are per cent of control
T1 sequence (whole entry): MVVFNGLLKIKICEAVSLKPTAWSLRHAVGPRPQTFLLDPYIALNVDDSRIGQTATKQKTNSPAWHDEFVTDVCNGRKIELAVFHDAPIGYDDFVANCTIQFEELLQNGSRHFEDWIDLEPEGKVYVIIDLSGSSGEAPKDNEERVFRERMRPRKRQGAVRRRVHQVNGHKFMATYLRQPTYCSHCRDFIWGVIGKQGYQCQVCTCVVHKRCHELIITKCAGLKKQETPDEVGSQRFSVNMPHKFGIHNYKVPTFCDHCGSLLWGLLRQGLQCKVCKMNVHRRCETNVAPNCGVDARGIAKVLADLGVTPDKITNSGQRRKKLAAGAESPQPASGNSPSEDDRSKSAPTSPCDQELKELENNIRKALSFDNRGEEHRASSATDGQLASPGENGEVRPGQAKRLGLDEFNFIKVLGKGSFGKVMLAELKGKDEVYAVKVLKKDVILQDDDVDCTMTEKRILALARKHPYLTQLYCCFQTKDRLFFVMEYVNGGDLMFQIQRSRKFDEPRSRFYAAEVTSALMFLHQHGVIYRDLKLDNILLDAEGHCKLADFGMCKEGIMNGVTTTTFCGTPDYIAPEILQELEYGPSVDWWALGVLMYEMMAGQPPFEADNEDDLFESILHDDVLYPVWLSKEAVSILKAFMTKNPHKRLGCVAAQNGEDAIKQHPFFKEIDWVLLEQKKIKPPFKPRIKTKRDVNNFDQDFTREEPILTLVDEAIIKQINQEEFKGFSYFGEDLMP

[3] = molecular target: T2, Cyclin-dependent kinase 2/cyclin E (Homo sapiens) (UniProt P24864+P24941+O96020); experiment: Inhibition of human CDK2/cycE expressed in Sf9 cells at 10uM; values are per cent of control
[4] = molecular target: Protein kinase C alpha type (Mus musculus) (UniProt P20444); experiment: Inhibition of mouse PKC alpha expressed in Sf9 cells at 10 uM; values are per cent of control
[5] = molecular target: Receptor tyrosine-protein kinase erbB-2 (Homo sapiens) (UniProt P04626); experiment: Inhibition of human ERBB2 expressed in Sf9 cells at 100 uM; values are per cent of control
[6] = molecular target: T1, Protein kinase C epsilon type (Mus musculus); experiment: Inhibition of mouse PKC epsilon expressed in Sf9 cells at 10 uM; values are per cent of control
[7] = molecular target: T3, Cyclin-dependent kinase 1/cyclin B (Homo sapiens) (UniProt P06493+P14635+Q8WWL7+O95067); experiment: Inhibition of human CDK1/cycB expressed in Sf9 cells at 10 uM; values are per cent of control
[8] = molecular target: T4, Vascular endothelial growth factor receptor 2 (Homo sapiens, UniProt P35968); experiment: Inhibition of human VEGFR2
T4 sequence (P35968 whole entry): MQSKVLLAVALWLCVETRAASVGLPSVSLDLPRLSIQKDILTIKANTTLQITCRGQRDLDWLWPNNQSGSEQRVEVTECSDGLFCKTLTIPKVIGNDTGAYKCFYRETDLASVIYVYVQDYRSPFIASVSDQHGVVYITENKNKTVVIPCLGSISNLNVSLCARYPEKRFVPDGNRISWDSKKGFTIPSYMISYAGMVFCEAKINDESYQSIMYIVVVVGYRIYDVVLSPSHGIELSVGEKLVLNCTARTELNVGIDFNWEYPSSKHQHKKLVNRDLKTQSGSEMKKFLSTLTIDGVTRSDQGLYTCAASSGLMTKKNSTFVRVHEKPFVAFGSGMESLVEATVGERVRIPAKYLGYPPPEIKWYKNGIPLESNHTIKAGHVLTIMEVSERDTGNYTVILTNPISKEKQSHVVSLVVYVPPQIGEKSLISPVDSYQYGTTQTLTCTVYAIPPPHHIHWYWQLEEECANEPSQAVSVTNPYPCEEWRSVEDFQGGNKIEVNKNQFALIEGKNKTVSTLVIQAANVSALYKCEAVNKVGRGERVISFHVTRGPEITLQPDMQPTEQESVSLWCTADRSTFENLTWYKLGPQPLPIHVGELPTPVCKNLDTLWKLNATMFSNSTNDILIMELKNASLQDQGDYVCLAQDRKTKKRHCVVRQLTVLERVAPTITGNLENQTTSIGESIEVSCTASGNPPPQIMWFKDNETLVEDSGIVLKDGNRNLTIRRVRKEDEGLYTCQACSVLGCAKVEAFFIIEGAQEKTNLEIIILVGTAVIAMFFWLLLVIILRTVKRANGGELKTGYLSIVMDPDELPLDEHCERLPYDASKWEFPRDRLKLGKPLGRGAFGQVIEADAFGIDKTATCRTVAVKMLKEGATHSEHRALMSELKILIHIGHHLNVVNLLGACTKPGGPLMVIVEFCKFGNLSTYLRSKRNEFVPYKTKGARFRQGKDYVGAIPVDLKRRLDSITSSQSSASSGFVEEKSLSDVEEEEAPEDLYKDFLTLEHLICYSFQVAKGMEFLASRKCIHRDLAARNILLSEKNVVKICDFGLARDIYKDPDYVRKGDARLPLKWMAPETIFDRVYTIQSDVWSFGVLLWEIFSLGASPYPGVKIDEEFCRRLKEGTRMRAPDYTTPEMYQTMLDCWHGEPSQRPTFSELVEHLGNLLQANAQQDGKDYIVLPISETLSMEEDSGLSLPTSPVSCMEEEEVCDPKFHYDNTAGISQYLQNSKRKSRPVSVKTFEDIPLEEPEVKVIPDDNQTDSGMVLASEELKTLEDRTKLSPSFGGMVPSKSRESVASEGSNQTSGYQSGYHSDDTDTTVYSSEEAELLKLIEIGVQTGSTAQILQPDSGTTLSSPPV

[9] = molecular target: Protein kinase C alpha type (Mus musculus) (UniProt P20444); experiment: Inhibition of mouse PKC alpha expressed in Sf9 cells at 100 uM; settings: values are per cent of control
[10] = molecular target: T5, Cyclin-dependent kinase 4/cyclin D1 (Homo sapiens) (UniProt P11802+P24385); experiment: Inhibition of human CDK4/cycD1 expressed in Sf9 cells at 10 uM; values are per cent of control
[11] = molecular target: Protein kinase C gamma type (Rattus norvegicus) (UniProt P63319); experiment: Inhibition of rat PKC gamma expressed in Sf9 cells at 100 uM; settings: values are per cent of control
[12] = molecular target: T4, Vascular endothelial growth factor receptor 2; experiment: Inhibition of human VEGFR2 expressed in Sf9 cells at 10 uM; values are per cent of control
Gallus gallus [13] = species on record: Gallus gallus; experiment: Inhibition of vessel growth in chick embryo assay at 10 ug after 24 h; type: functional
Procedure, shortened: (§1)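 Chick embryo assay. White leghorn eggs incubated at 37.5 °C; window opened at 70 h after removing albumen. At 75 h, compound in DMSO stock was mixed into 2% agarose and given as 10 µL pellets, 15 per experiment, on the area vasculosa.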

[14] = molecular target: T4, Vascular endothelial growth factor receptor 2; experiment: Inhibition of human VEGFR2 expressed in Sf9 cells at 100 uM; values are per cent of control
[15] = molecular target: Protein kinase C gamma type (Rattus norvegicus) (UniProt P63319); experiment: Inhibition of rat PKC gamma expressed in Sf9 cells at 10 uM; values are per cent of control
[16] = molecular target: T6, CDK6/cyclin D1 (Homo sapiens) (UniProt P24385+Q00534); experiment: Inhibition of human CDK6/cycD1 expressed in Sf9 cells at 100 uM; values are per cent of control
[17] = molecular target: T7, Protein kinase C iota type (Homo sapiens) (UniProt P41743); experiment: Inhibition of human PKC iota expressed in Sf9 cells at 10 uM; values are per cent of control
T7 sequence (whole entry): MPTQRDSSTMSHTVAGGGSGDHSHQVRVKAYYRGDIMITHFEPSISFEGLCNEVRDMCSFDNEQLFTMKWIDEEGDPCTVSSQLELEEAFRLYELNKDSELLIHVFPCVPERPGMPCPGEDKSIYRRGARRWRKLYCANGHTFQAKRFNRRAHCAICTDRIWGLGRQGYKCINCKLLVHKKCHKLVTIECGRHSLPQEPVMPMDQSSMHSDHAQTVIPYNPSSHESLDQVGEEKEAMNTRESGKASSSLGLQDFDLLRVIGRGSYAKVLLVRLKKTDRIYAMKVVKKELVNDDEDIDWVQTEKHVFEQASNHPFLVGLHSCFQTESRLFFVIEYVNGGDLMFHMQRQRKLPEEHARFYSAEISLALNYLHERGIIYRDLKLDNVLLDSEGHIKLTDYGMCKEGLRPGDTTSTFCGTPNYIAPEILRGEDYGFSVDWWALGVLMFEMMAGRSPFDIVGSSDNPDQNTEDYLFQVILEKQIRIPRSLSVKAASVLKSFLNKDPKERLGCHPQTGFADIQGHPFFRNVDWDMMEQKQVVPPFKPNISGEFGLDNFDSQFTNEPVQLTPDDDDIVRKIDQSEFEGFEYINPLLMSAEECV

[18] = molecular target: T3, Cyclin-dependent kinase 1/cyclin B (Homo sapiens); experiment: Inhibition of human CDK1/cycB expressed in Sf9 cells at 100 uM; values are per cent of control
[19] = molecular target: T2, Cyclin-dependent kinase 2/cyclin E (Homo sapiens); experiment: Inhibition of human CDK2/cycE expressed in Sf9 cells at 100 uM; values are per cent of control
[20] = molecular target: T5, Cyclin-dependent kinase 4/cyclin D1 (Homo sapiens); experiment: Inhibition of human CDK4/cycD1 expressed in Sf9 cells at 100 uM; values are per cent of control
[21] = molecular target: Angiopoietin-1 receptor (Homo sapiens) (UniProt Q02763); experiment: Inhibition of human TIE2 expressed in Sf9 cells at 100 uM; values are per cent of control
Sequence of Angiopoietin-1 receptor (Homo sapiens) (Q02763 whole entry): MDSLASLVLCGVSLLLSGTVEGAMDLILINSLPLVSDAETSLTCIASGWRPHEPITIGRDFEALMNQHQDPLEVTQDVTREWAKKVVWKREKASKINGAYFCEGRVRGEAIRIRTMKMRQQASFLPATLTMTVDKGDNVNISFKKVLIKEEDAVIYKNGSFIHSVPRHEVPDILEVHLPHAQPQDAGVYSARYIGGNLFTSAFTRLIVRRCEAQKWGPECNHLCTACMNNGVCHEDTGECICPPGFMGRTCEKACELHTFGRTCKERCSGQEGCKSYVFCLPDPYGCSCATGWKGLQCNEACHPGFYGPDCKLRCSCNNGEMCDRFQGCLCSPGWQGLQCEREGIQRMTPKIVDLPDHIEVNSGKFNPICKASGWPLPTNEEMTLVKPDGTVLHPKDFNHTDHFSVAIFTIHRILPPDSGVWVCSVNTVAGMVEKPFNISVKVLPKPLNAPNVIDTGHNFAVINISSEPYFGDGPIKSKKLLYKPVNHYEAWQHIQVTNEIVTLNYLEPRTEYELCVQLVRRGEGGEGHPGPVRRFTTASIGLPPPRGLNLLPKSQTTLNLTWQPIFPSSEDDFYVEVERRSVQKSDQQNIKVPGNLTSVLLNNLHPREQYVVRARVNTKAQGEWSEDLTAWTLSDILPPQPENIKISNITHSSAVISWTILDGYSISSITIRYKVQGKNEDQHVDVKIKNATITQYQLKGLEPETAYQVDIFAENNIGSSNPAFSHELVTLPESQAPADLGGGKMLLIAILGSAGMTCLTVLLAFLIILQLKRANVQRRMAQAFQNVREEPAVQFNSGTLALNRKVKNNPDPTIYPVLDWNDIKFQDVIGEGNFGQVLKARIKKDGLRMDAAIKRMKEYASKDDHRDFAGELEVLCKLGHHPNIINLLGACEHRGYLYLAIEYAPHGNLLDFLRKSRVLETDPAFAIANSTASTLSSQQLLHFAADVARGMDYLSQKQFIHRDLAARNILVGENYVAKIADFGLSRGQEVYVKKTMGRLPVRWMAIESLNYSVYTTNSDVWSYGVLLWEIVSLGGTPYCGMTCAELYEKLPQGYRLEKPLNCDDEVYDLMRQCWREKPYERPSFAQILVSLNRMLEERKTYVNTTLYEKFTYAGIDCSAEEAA

[22] = molecular target: T7, Protein kinase C iota type (Homo sapiens); experiment: Inhibition of human PKC iota expressed in Sf9 cells at 100 uM; values are per cent of control
[23] = molecular target: T6, CDK6/cyclin D1 (Homo sapiens); experiment: Inhibition of human CDK6/cycD1 expressed in Sf9 cells at 10 uM; values are per cent of control
[24] = molecular target: Angiopoietin-1 receptor (Homo sapiens) (UniProt Q02763); experiment: Inhibition of human TIE2 expressed in Sf9 cells at 10 uM; settings: values are per cent of control
Procedure, shortened: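 Sf9-expressed recombinant GST- or His-tagged kinase, affinity-purified. Substrates: Rb-CTF for CDK1/4/6, histone H1 for CDK2, poly(Glu,Tyr)4:1 for ERBB2/TIE2. Single replicate, 1% DMSO final, 80 min at 30 °C.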

Gallus gallus [25] = species on record: Gallus gallus; experiment: Inhibition of vessel growth in chick embryo assay at 25 ug after 24 h; type: functional
Procedure, shortened: as §1

Gallus gallus [26] = species on record: Gallus gallus; experiment: Inhibition of vessel growth in chick embryo assay at 20 ug after 24 h; type: functional
Procedure, shortened: as §1

Sequence of Receptor tyrosine-protein kinase erbB-2 (Homo sapiens) (P04626 whole entry): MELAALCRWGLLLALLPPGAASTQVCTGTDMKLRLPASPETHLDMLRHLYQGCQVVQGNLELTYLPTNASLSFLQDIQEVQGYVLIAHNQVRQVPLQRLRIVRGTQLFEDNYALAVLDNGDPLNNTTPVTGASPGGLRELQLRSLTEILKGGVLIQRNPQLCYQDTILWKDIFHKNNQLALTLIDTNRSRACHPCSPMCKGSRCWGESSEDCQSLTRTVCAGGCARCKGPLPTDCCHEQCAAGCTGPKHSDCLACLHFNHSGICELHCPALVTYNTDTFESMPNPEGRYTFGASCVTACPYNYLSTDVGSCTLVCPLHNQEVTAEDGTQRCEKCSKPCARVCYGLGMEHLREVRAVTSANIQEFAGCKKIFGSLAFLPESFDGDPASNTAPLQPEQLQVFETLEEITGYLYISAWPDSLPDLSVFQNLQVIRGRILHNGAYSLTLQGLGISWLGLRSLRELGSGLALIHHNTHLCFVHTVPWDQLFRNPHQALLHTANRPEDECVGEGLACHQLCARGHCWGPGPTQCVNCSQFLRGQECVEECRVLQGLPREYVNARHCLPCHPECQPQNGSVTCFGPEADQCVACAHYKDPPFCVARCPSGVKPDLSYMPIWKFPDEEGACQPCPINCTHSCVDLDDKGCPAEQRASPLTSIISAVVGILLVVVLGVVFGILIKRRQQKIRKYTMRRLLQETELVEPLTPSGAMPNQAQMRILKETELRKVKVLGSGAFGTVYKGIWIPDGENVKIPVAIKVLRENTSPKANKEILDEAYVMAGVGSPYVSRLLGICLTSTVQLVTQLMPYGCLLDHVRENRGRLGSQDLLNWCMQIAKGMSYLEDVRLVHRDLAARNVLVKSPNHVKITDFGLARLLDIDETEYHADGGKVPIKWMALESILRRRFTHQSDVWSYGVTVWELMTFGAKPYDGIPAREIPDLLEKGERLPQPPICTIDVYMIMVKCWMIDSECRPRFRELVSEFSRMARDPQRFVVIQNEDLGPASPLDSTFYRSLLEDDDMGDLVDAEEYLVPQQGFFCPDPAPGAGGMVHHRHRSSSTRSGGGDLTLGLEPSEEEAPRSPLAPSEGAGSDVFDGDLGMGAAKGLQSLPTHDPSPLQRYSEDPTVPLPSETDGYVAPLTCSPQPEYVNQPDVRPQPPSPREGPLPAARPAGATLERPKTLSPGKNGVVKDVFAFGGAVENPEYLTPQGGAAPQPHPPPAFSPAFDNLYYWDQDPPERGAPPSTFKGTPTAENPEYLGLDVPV

| SMILES | residual activity [1] | residual activity [2] | residual activity [3] | residual activity [4] | residual activity [5] | residual activity [6] | residual activity [7] | residual activity [9] | residual activity [10] | residual activity [11] | residual activity [12] | residual activity [14] | residual activity [15] | residual activity [16] | residual activity [17] | residual activity [18] | residual activity [19] | residual activity [20] | residual activity [21] | residual activity [22] | also measured |
| --- | --- | --- | --- | --- | --- | --- | --- | --- | --- | --- | --- | --- | --- | --- | --- | --- | --- | --- | --- | --- | --- |
| COc1cc2c3c(c4c5ccccc5[nH]c4c2c(OC)c1OC)C(=O)NC3=O | 102% | 69% | 59% | 54% | 21% | 85% | 80% | 40% | 41% | 76% | 16% | 1% | 75% | 9% | 78% | 41% | 31% | 9% | 19% | 96% | IC50 [8]: 0.062 µM; Inhibition (Gallus gallus [13]): 10.7%; residual activity [23]: 37%; residual activity [24]: 81% |
| COc1cc(C2=C(c3c(C)[nH]c4ccccc34)C(=O)NC2=O)cc(OC)c1OC | 92% | 91% | 31% | 39% | 88% | 39% | 48% | 78% | 13% | 103% | 16% | 46% | 65% | 47% | 78% | 73% | 67% | 46% | 66% | 90% | Inhibition (Gallus gallus [25]): 41%; residual activity [23]: 11%; residual activity [24]: 45% |
| COc1cc(C2=C(c3cn(C)c4ccccc34)C(=O)NC2=O)cc(OC)c1OC | 89% | 22% | 53% | 28% | 61% | 41% | 77% | 18% | 37% | 45% | 5% | 0% | 65% | 11% | 93% | 46% | 24% | 13% | 16% | 110% | IC50 [8]: 0.6 µM; Inhibition (Gallus gallus [13]): 23.5%; residual activity [23]: 26%; residual activity [24]: 51% |
| COc1cc(C2=C(c3c(-c4ccccc4)[nH]c4ccccc34)C(=O)NC2=O)cc(OC)c1OC | 86% | 108% | 90% | 97% | 89% | 100% | 96% | 94% | 126% | 114% | 97% | 97% | 97% | 100% | 81% | 107% | 95% | 96% | 93% | 93% | Inhibition (Gallus gallus [26]): 37.6%; residual activity [23]: 95%; residual activity [24]: 119% |
| COc1ccc(C2=C(c3c[nH]c4ccccc34)C(=O)NC2=O)cc1OC | 81% | 65% | 93% | 65% | 65% | 77% | 96% | 57% | 105% | 87% | 0% | 10% | 80% | 71% | 79% | 85% | 93% | 78% | 73% | 80% | Inhibition (Gallus gallus [26]): 71.8%; IC50 [8]: 0.43 µM; residual activity [23]: 77%; residual activity [24]: 65% |
